Source: ChEMBL document CHEMBL4602728, “6-Amino[1,2,5]oxadiazolo[3,4-b]pyrazin-5-ol Derivatives as Efficacious Mitochondrial Uncouplers in STAM Mouse Model of Nonalcoholic Steatohepatitis” (J Med Chem, 2020)
pEC50: −log10 of the molar value. Activity calls are given as the source filed them.

How the values were obtained:
[1] = Toxicity in C57BL/6 mouse model of streptozotocin-induced nonalcoholic steatohepatitis assessed as decrease in food consumption per cage at 10 mg/kg/day, po formulated into HFD administered for 21 days measured during compound dosing relative to control; format: organism-based; set-up: scale not given: the % may be the effect or the level left; conditions: in vivo, 504 h
Mus musculus [2] = test: (§1) Anti-hepatosteatosis activity in C57BL/6 mouse model of streptozotocin-induced nonalcoholic steatohepatitis assessed as fibrosis score at 10 mg/kg/day, po administered for 21 days formulated into HFD measured post-last dose by Picro-Sirius red staining based histopathological analysis (reference value: 0.91 +/- 0.09 %); format: functional
[3] = Toxicity in C57BL/6 mouse model of streptozotocin-induced nonalcoholic steatohepatitis assessed as effect on body weight at 10 mg/kg/day, po formulated into HFD administered for 21 days measured during compound dosing; format: organism-based; conditions: in vivo, 504 h
[4] = Toxicity in C57BL/6 mouse model of streptozotocin-induced nonalcoholic steatohepatitis assessed as effect on liver weight at 10 mg/kg/day, po formulated into HFD administered for 21 days measured during compound dosing; format: organism-based; conditions: in vivo, 504 h
Mus musculus [5] = test: Anti-hepatosteatosis activity in C57BL/6 mouse model of streptozotocin-induced nonalcoholic steatohepatitis assessed as reduction in liver triglyceride level at 10 mg/kg/day, po administered for 21 days formulated into HFD measured post-last dose by triglyceride E test based assay; format: functional, organism-based
[6] = Toxicity in C57BL/6 mouse model of streptozotocin-induced nonalcoholic steatohepatitis assessed as increase in plasma cholesterol level at 25 mg/kg/day, po formulated into HFD administered for 21 days measured post last dose by […] reagent based colorimetric method; format: organism-based; conditions: in vivo, 504 h
Method in brief: (§2)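 Cholesterol was measured in day-21 nonfasting plasma of STAM male mice on 25 mg kg−1 d−1 drug in high-fat diet. The colorimetric assay used Infinity cholesterol reagent at 37 °C for 5–20 min, reading absorbance at 500 nm minus 660 nm background. Values were interpolated from a cholesterol standard curve. n = 8; Kruskal–Wallis test.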

Mus musculus [7] = test: Anti-hepatosteatosis activity in C57BL/6 mouse model of streptozotocin-induced nonalcoholic steatohepatitis assessed as reduction in ALT level at 10 mg/kg/day, po administered for 21 days formulated into HFD measured post-last dose; format: functional, organism-based
[8] = Toxicity in C57BL/6 mouse model of streptozotocin-induced nonalcoholic steatohepatitis assessed as change in plasma AST level at 10 mg/kg/day, po formulated into HFD administered for 21 days measured post last dose; format: organism-based; conditions: in vivo, 504 h
[9] = Induction of mitochondrial uncoupling in rat L6 cells assessed as increase in oxygen consumption rate incubated for 90 mins by Seahorse XF analyzer based assay; format: mitochondria, Mitochondria
[10] = Toxicity in C57BL/6 mouse assessed as increase in body temperature at 5 to 50 mg/kg, po measured upto 4 hrs by rectal probe thermometry; format: organism-based; conditions: in vivo
Method in brief: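 Male C57BL/6 mice received a single oral gavage of vehicle or compound at 5, 20 or 50 mg/kg. The vehicle was methylcellulose, Tween 80 and DMSO. Core body temperature was taken with a rectal probe thermometer at set time points. n = 3; two-way repeated measures ANOVA.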

[11] = Cmax in C57BL/6 mouse at 10 mg/kg, po administered via gavage by LC/MS-MS analysis; format: ADME, organism-based; set-up: dose 10 mg/kg, route oral; conditions: in vivo
Method in brief: (§3)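 Male C57BL/6 mice aged 9–12 weeks received a single 10 mg/kg oral gavage bolus. The vehicle was methylcellulose 90–91%, Tween 80 2–3% and DMSO 6–8% (v/v). Tail-tip blood was drawn into heparinized capillaries and spun at 2000g for 10 min. Plasma was extracted with acetonitrile:methanol (9:1) and quantified by LC–MS/MS against spiked plasma standards (1–100 ng). n = 3.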

[12] = Half life in C57BL/6 mouse at 10 mg/kg, po administered via gavage by LC/MS-MS analysis; format: ADME, organism-based; conditions: in vivo; method in brief: as §3
[13] = Drug distribution in C57BL/6 mouse liver at 10 mg/kg, po administered via gavage measured after 1 hr by LC/MS-MS analysis; format: ADME, organism-based; conditions: read-out: Drug uptake
Method in brief: (§4)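 Male C57BL/6 mice received a single 10 mg/kg oral gavage and were euthanized by cervical dislocation at 1 h. Tissues were rinsed in PBS, snap-frozen, pulverized in liquid nitrogen and homogenized, then spun at 10 000g for 10 min. Supernatants were extracted with acetonitrile:methanol (9:1) and quantified by LC–MS/MS against spiked standards. n = 3.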

[14] = Drug distribution in C57BL/6 mouse kidney at 10 mg/kg, po administered via gavage measured after 1 hr by LC/MS-MS analysis; format: ADME, organism-based; conditions: read-out: Drug uptake; method in brief: as §4
[15] = Solubility of compound in PBS at pH 7.4; format: physicochemical; conditions: buffer
[16] = molecular target: Voltage-gated inwardly rectifying potassium channel KCNH2 (Homo sapiens, UniProt Q12809); test: Inhibition of human ERG by Qpatch method
[17] = Toxicity in C57BL/6 mouse model of streptozotocin-induced nonalcoholic steatohepatitis assessed as effect on food consumption per cage at 25 mg/kg/day, po formulated into HFD administered for 21 days measured during compound dosing (reference value: 318 +/- 13 g); format: organism-based; conditions: in vivo, 504 h
Mus musculus [18] = test: as §1, with “25” for “10”; format: functional
Mus musculus [19] = test: Anti-hepatosteatosis activity in C57BL/6 mouse model of streptozotocin-induced nonalcoholic steatohepatitis assessed as reduction in steatosis score at 25 mg/kg/day, po administered for 21 days formulated into HFD measured post-last dose by […] based histopathological analysis; format: functional, organism-based
Method in brief: (§5)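 Liver tissue came from STAM male mice fed drug-containing high-fat diet at 25 mg kg−1 d−1 for 21 days from 6 weeks of age. Pieces of the left lateral lobe were Bouin-fixed and paraffin-embedded, then H&E-stained. A pathologist scored steatosis, inflammation and ballooning using the Kleiner NAFLD activity score criteria. n = 8 per group; Kruskal–Wallis test.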

Mus musculus [20] = test: Anti-hepatosteatosis activity in C57BL/6 mouse model of streptozotocin-induced nonalcoholic steatohepatitis assessed as reduction in inflammation score at 25 mg/kg/day, po administered for 21 days formulated into HFD measured post-last dose by […] based histopathological analysis; format: functional, organism-based; method in brief: as §5
Mus musculus [21] = test: Anti-hepatosteatosis activity in C57BL/6 mouse model of streptozotocin-induced nonalcoholic steatohepatitis assessed as reduction in ballooning score at 25 mg/kg/day, po administered for 21 days formulated into HFD measured post-last dose by […] based histopathological analysis; format: functional, organism-based; method in brief: as §5
[22] = Toxicity in C57BL/6 mouse model of streptozotocin-induced nonalcoholic steatohepatitis assessed as effect on body weight at 25 mg/kg/day, po formulated into HFD administered for 21 days measured during compound dosing; format: organism-based; conditions: in vivo, 504 h
Method in brief: (§6)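 STAM male mice received the compound premixed in high-fat diet for 21 days from 6 weeks of age, at 25 mg kg−1 d−1. Body weight was recorded, and livers were weighed after sacrifice at 9 weeks of age. n = 8 per group; Kruskal–Wallis test.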

[23] = Toxicity in C57BL/6 mouse model of streptozotocin-induced nonalcoholic steatohepatitis assessed as effect on liver weight at 25 mg/kg/day, po formulated into HFD administered for 21 days measured during compound dosing; format: organism-based; conditions: in vivo, 504 h; method in brief: as §6
Mus musculus [24] = test: Anti-hepatosteatosis activity in C57BL/6 mouse model of streptozotocin-induced nonalcoholic steatohepatitis assessed as reduction in liver triglyceride level at 25 mg/kg/day, po administered for 21 days formulated into HFD measured post-last dose by triglyceride E test based assay; format: functional, organism-based
Method in brief: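 STAM male mice received 25 mg kg−1 d−1 in high-fat diet for 21 days and were killed at 9 weeks of age. The right liver lobe was snap-frozen. Total lipids were extracted by Folch's method, with homogenization in chloroform–methanol (2:1, v/v) and overnight incubation at room temperature. n = 8 per group; one-way ANOVA.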

[25] = Toxicity in C57BL/6 mouse model of streptozotocin-induced nonalcoholic steatohepatitis assessed as effect on plasma triglyceride level at 25 mg/kg/day, po formulated into HFD administered for 21 days measured post last dose by GPO reagent based colorimetric method; format: organism-based; conditions: in vivo, 504 h
Method in brief: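 Plasma triglyceride was measured in day-21 nonfasting plasma from STAM male mice given 25 mg kg−1 d−1 in high-fat diet. Samples were incubated with GPO reagent at 37 °C for 5–20 min until absorbance at 500 nm stabilized. Values were interpolated from a glycerol standard curve. n = 8; Kruskal–Wallis test.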

[26] = Toxicity in C57BL/6 mouse model of streptozotocin-induced nonalcoholic steatohepatitis assessed as effect on plasma cholesterol level at 25 mg/kg/day, po formulated into HFD administered for 21 days measured post last dose by […] reagent based colorimetric method; format: organism-based; conditions: in vivo, 504 h; method in brief: as §2
[27] = Toxicity in C57BL/6 mouse model of streptozotocin-induced nonalcoholic steatohepatitis assessed as effect on plasma glucose level at 25 mg/kg/day, po formulated into HFD administered for 21 days measured post last dose by […]; format: organism-based; conditions: in vivo, 504 h
Method in brief: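 Nonfasting whole-blood glucose was read with a glucose meter at sacrifice (day 21) in STAM male mice dosed at 25 mg kg−1 d−1 via high-fat diet. Readings above 900 mg/dL were recorded as 900 mg/dL. n = 8; one-way ANOVA.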

Mus musculus [28] = test: Anti-hepatosteatosis activity in C57BL/6 mouse model of streptozotocin-induced nonalcoholic steatohepatitis assessed as reduction in ALT level at 25 mg/kg/day, po administered for 21 days formulated into HFD measured post-last dose; format: functional, organism-based
Method in brief: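 STAM male mice were dosed with compound premixed into high-fat diet (57 kcal % fat) from 6 weeks of age for 21 days, at 25 mg kg−1 d−1. They were sacrificed at 9 weeks of age by cardiac puncture under isoflurane. Nonfasting heparinized blood was spun at 1000g for 15 min at 4 °C, and plasma ALT was read on a dry-chemistry analyzer. n = 8 male mice per group; mean ± SEM.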

[29] = Toxicity in C57BL/6 mouse model of streptozotocin-induced nonalcoholic steatohepatitis assessed as change in plasma AST level at 25 mg/kg/day, po formulated into HFD administered for 21 days measured post last dose; format: organism-based; conditions: in vivo, 504 h
Method in brief: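 Plasma was taken at day 21 from STAM mice fed drug in high-fat diet at 25 mg kg−1 d−1. AST activity was read with Infinity AST reagent at 37 °C, measuring absorbance at 340 nm every minute for 20 min. U/L was calculated from ΔA/min times a factor based on the NADH molar absorption coefficient, sample volume and path length. n = 8; one-way ANOVA.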

Chain of Voltage-gated inwardly rectifying potassium channel KCNH2 (Q12809 whole entry): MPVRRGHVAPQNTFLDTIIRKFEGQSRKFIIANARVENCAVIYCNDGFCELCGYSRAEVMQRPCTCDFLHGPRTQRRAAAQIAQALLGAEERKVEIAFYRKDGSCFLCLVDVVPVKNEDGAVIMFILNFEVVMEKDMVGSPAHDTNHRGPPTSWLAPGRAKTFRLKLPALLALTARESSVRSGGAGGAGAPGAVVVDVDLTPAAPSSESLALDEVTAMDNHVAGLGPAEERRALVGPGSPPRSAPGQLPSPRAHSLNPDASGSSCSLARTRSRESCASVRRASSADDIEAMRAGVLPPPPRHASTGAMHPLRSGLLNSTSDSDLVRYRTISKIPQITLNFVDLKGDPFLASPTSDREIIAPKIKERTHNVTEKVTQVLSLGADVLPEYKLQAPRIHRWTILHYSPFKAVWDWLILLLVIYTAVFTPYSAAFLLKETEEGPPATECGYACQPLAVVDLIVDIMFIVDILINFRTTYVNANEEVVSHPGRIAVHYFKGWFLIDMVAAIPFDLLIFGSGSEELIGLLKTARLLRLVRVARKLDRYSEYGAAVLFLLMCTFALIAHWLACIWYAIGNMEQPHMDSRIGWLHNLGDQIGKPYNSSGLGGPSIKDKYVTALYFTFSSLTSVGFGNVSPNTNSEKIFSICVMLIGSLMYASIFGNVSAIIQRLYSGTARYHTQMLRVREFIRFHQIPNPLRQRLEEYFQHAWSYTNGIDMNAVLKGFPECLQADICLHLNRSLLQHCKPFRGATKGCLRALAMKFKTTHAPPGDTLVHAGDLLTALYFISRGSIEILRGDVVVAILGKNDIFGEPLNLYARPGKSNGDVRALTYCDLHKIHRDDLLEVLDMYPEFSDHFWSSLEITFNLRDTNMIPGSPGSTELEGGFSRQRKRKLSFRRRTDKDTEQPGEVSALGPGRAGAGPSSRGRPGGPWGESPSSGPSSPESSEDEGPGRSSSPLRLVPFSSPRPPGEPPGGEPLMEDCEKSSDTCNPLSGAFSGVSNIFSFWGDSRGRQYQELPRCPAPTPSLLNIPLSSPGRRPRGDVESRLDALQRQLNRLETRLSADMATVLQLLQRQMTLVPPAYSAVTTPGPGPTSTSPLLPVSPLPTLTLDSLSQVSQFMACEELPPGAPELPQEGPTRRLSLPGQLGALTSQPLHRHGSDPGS

## CCCc1nc2c(C)cc(-c3nc4ccccc4n3C)cc2n1Cc1ccc(-c2ccccc2C(=O)O)cc1
[1]
  Activity: 9%
Mus musculus [2]
  Activity: 0.6%
[3]
  Activity: Toxic
[4]
  Activity: Toxic
Mus musculus [5]
  Activity: Active
[6]
  Activity: Toxic
Mus musculus [7]
  Activity: Active
[8]
  Activity: Non-Toxic

## Oc1nc2nonc2nc1Nc1ccc(OC(F)(F)F)cc1
[9]
  pEC50: 5.37
[10]
  Activity: Non-Toxic
[11]
  Cmax: 80.9 µM
[12]
  half-life: 5.7 h
[13]
  concentration at 1 h: 15800 ng/g
[14]
  concentration at 1 h: 9200 ng/g
[15]
  solubility: > 500 µM
[16]
  inhibition (INH): Not Active
[17]
  Activity: 331 g
Mus musculus [18]
  Activity: 0.62%
Mus musculus [19]
  Activity: Active
Mus musculus [20]
  Activity: Active
Mus musculus [21]
  Activity: Active
[22]
  Activity: Non-Toxic
[23]
  Activity: Non-Toxic
Mus musculus [24]
  Activity: Active
[25]
  Activity: Non-Toxic
[26]
  Activity: Non-Toxic
[27]
  Activity: Non-Toxic
Mus musculus [28]
  Activity: Active
[29]
  Activity: Non-Toxic
